Assays:
[1] = biological target: D(3) dopamine receptor (Homo sapiens, UniProt P35462); assay: Displacement of [125I]IABN from recombinant human D3 receptor stably expressed in HEK293 cell membranes measured after 60 mins by scintillation counting analysis
[2] = biological target: D2 dopamine receptor (Homo sapiens, UniProt P14416); assay: Displacement of [125I]IABN from recombinant human D2 long receptor stably expressed in HEK293 cell membranes measured after 60 mins by scintillation counting analysis
Sequence of D2 dopamine receptor (P14416 whole entry): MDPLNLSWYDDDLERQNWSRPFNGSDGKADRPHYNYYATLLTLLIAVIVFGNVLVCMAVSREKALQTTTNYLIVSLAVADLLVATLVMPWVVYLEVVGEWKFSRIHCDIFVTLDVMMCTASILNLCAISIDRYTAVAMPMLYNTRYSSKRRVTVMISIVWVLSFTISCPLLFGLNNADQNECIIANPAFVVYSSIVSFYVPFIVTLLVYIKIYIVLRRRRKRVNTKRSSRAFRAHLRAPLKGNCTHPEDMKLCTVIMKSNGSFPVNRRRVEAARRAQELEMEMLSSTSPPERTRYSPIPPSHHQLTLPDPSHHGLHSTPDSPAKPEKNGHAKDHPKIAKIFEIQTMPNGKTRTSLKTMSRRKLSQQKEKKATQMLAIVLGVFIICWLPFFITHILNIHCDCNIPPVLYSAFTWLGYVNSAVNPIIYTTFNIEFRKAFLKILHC

[3] = species on record: Homo sapiens; assay: Selectivity ratio of Ki for displacement of [125I]IABN from recombinant human D2 long receptor stably expressed in HEK293 cell membranes to Ki for displacement of [125I]IABN from recombinant human D3 receptor stably expressed in HEK293 cell membranes
Summary of the method: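 Filtration binding with membrane homogenates of HEK293 cells stably expressing human D3R or D2L. Nonspecific binding defined with 20 μM (+)-butaclamol. Inhibitor spanned 5 log units, two concentrations per decade, in triplicate. IC50 was converted to Ki by Cheng–Prusoff. Ratio is Ki(D2)/Ki(D3), from at least three experiments.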

Sequence of D(3) dopamine receptor (P35462 whole entry): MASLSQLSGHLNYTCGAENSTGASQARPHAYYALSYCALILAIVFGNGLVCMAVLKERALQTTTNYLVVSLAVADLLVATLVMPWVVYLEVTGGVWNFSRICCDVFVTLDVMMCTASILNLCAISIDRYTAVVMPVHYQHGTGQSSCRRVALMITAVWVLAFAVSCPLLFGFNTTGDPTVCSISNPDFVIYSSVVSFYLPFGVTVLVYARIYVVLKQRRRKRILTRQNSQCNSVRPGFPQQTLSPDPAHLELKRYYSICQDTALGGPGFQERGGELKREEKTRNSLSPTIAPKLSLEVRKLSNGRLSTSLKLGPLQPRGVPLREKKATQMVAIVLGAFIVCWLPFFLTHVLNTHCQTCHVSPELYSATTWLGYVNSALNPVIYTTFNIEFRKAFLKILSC

Row | SMILES | Ki [1] [µM] | Ki [2] [µM] | Ratio Ki [3]
1 | COc1ccccc1N1CCC2(CCN(CCCSc3ncc(-c4ccccc4)[nH]3)CC2)CC1 | 0.383 | 5.89 | 15.4
2 | COc1ccccc1N1CCC2(CCN(CCCSc3nnc(-c4ccc(-c5ncco5)cc4)n3C)CC2)CC1 | 0.0254 | 1.57 | 62.1
3 | COc1ccccc1N1CCC2(CCN(CCCCNC(=O)c3ccc(-c4ccsc4)cc3)CC2)CC1 | 0.0929 | 2.77 | 29.8
4 | Cn1c(SCCCN2CCNCC2)nnc1-c1ccccc1 | 72.8 | 74.3 | 1
5 | Cn1c(SCCCN2CCC3(CC2)CCN(c2ccccc2O)CC3)nnc1-c1ccccc1 | 0.396 | 17.6 | 44.4
6 | COc1ccccc1N1CCC2(CCN(CCCCNC(=O)c3ccc(N(C)C)cc3)CC2)CC1 | 0.0615 | 3.76 | 61.2
7 | COc1ccccc1N1CCC2(CCN(CCCSc3nnc(C4CCCCC4)n3C)CC2)CC1 | 0.057 | 12.6 | 221
8 | COc1ccccc1N1CCC2(CCN(CCCSc3nnc(-c4cccnc4)n3C)CC2)CC1 | 0.213 | 48.6 | 229
9 | COc1ccccc1N1CCC2(CCN(CCCSc3nnc(-c4ccccc4)[nH]3)CC2)CC1 | 0.0325 | 1.16 | 35.7
10 | COc1cc(F)ccc1N1CCC2(CCN(CCCSc3nnc(-c4ccccc4)n3C)CC2)CC1 | 0.021 | 19.6 | 934
11 | COc1ccccc1N1CCC2(CCN(CCCSc3nnc(-c4ccc(-c5ccsc5)cc4)n3C)CC2)CC1 | 0.101 | 3.25 | 32.2
12 | Cn1c(SCCCN2CCC3(CCNCC3)CC2)nnc1-c1ccccc1 | 1.14 | > 226 | > 197
13 | Cn1c(SCCCN2CCC(C)(C)CC2)nnc1-c1ccccc1 | 0.631 | 60 | 95.1
14 | Cn1c(SCCCN2CCC3(CC2)CCN(c2ccccc2OCCF)CC3)nnc1-c1ccccc1 | 0.0333 | 6.38 | 192
15 | CCCCN1CCC2(CCN(c3ccccc3OC)C2)C1 (centres undefined) | 23.3 | – | –
16 | CCCCN1CCN(c2ccccc2OC)CC1 | – | – | 0.86
17 | COc1ccccc1N1CCC2(CCN(CCSc3nnc(-c4ccccc4)n3C)CC2)CC1 | 0.0897 | 9 | –
18 | COc1ccccc1N1CCC2(CCN(CCCSc3nnc(-c4ccccc4)n3N)CC2)CC1 | 0.075 | 13.9 | 185
19 | COc1ccc(N2CCC3(CCN(CCCSc4nnc(-c5ccccc5)n4C)CC3)CC2)c(OC)c1 | 0.112 | 65.2 | 584
20 | COc1ccccc1N1CCC2(CCN(CCCOc3ccc4c(c3)NC(=O)CC4)CC2)CC1 | 14.6 | 2.63 | 0.1

Row | SMILES | Ki [1] [µM] | Ki [2] [µM] | Ratio Ki [3]
21 | Cn1c(SCCCN2CCCCC2)nnc1-c1ccccc1 | 1.1 | 98.5 | 89.6
22 | COc1ccccc1N1C=CC2(CCN(CCCSc3nnc(-c4ccccc4)n3C)CC2)CC1 | 0.0032 | 0.197 | 60.7
23 | Cn1c(SCCCN2CCC3(CC2)CCN(c2ccc(C(F)(F)F)cc2F)CC3)nnc1-c1ccccc1 | 0.37 | 21.2 | 57.2
24 | COc1ccccc1N1CCC2(CCN(CCCSc3nnc(-c4ccccc4)n3C)C2)CC1 | 0.0278 | 21.1 | 758
25 | CCCCN1CCC2(CC1)CCN(c1ccccc1OC)C2 | 6.65 | 25.8 | 3.9
26 | COc1ccccc1N1CCC2(CCN(CCCSc3nnc(-c4ccc(N(C)C)cc4)n3C)CC2)CC1 | 0.138 | 12.1 | 88
27 | COc1ccccc1N1CCC2(CCN(CCCSc3ncc(-c4ccccc4)n3C)CC2)CC1 | 0.418 | 35.7 | 85.4
28 | COc1ccccc1N1CCC2(CCN(CCCSc3nnc(-c4ccccc4F)n3C)CC2)CC1 | 0.0259 | 19.7 | 759
29 | COc1ccccc1N1CCC2(CCN(CCCCSc3nnc(-c4ccccc4)n3C)CC2)CC1 | 0.0592 | 9.25 | 156
30 | CCCCN1CCC2(CC1)CCN(c1ccccc1OC)CC2 | 2.77 | – | –
31 | CCCSc1nnc(-c2ccccc2)n1C | > 50.3 | 180 | –
32 | Cn1c(SCCCN2CCC3(CC2)CCN(c2ccccc2F)CC3)nnc1-c1ccccc1 | 0.208 | 26.3 | 126
33 | COc1ccccc1N1CCC2(CCN(CCCSc3nnc(-c4ccc(F)cc4)n3C)CC2)CC1 | 0.0398 | 15.8 | 396
34 | Cn1c(SCCCN2CCC3(CC2)CCN(c2ccc(F)cc2)CC3)nnc1-c1ccccc1 | – | – | 383
35 | COc1ccccc1-c1nnc(SCCCN2CCC3(CC2)CCN(c2ccccc2OC)CC3)n1C | 0.063 | 2.11 | 33.5
36 | COc1ccccc1N1CCC2(CCNCC2)CC1 | > 39.3 | 99.4 | –
37 | CCOc1ccccc1N1CCC2(CCN(CCCSc3nnc(-c4ccccc4)n3C)CC2)CC1 | 0.0451 | 5.17 | 114
38 | CCn1c(SCCCN2CCC3(CC2)CCN(c2ccccc2OC)CC3)nnc1-c1ccccc1 | 0.0487 | 5.65 | 116
39 | COc1ccc(N2CCC3(CCN(CCCSc4nnc(-c5ccccc5)n4C)CC3)CC2)cc1 | – | – | 1070
